Results from ChEMBL document CHEMBL1126988, “Quinolone antibacterials containing the new 7-[3-(1-aminoethyl)-1- pyrrolidinyl] side chain: the effects of the 1-aminoethyl moiety and its stereochemical configurations on potency and in vivo efficacy” (J Med Chem, 1993).
Values after ≈ are worked out from the molar mass of the structure shown.

How the values were obtained:
[1] = tested on: Escherichia coli; experiment: Antibacterial activity in vitro against Escherichia coli Vogel; format: functional
In short: (§1)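 Standard microtitration broth assay against a panel of 10 Gram-positive and Gram-negative organisms. MIC read in µg/mL and averaged over multiple experiments.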

[2] = tested on: Streptococcus pneumoniae; experiment: Minimum inhibitory concentration was evaluated in vitro against Streptococcus pneumoniae SV-1; format: functional; in short: as §1
[3] = tested on: Staphylococcus aureus; experiment: Minimum inhibitory concentration was evaluated in vitro against Staphylococcus aureus UC 76; format: functional; in short: as §1
[4] = tested on: Staphylococcus aureus; experiment: Minimum inhibitory concentration was evaluated in vitro against Staphylococcus aureus H 228; format: functional; in short: as §1
[5] = tested on: Klebsiella pneumoniae; experiment: Minimum inhibitory concentration was evaluated in vitro against Klebsiella pneumoniae MGH2; format: functional; in short: as §1
[6] = tested on: Escherichia coli; experiment: Antibacterial activity against Escherichia coli Vogel after oral administration in mouse; format: functional; conditions: Escherichia coli, po; read-out: PD50
[7] = organism: Mus musculus; experiment: Compounds were evaluated for phototoxicity no-effect dose in mouse; format: functional
In short: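 Depilated female CD-1 mice, five per dose plus controls. Animals are dosed orally and then exposed daily to UV-A (320–400 nm) for 3 h, for up to 4 days or until a definite positive response. Redness or erythema relative to controls, read 24 h after irradiation, counts as positive. Reported as the highest dose with no effect (mg/kg).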

[8] = tested on: Pseudomonas aeruginosa; experiment: Minimum inhibitory concentration was evaluated in vitro against Pseudomonas aeruginosa UI-18; format: functional; in short: as §1
[9] = tested on: Streptococcus pyogenes; experiment: Compounds were evaluated in vivo for antibacterial activity for mouse protection against Streptococcus pyogenes C 203 after oral administration; format: functional; conditions: for ED50: Streptococcus pyogenes, C 203, po, read-out: PD50
[10] = tested on: Providencia rettgeri; experiment: Minimum inhibitory concentration was evaluated in vitro against Providencia rettgeri M1771; format: functional; in short: as §1
[11] = tested on: Streptococcus pyogenes; experiment: Minimum inhibitory concentration was evaluated in vitro against Streptococcus pyogenes C 203; format: functional; in short: as §1
[12] = tested on: Streptococcus pyogenes; experiment: Antibacterial activity measured as mouse protection against Streptococcus pyogenes C 203 after subcutaneous administration; format: functional; conditions: for ED50: Streptococcus pyogenes, C 203, sc, read-out: PD50
[13] = tested on: Enterococcus faecalis; experiment: Minimum inhibitory concentration was evaluated in vitro against Enterococcus faecalis MGH-2; format: functional; in short: as §1
[14] = tested on: Escherichia coli; experiment: Antibacterial activity against Escherichia coli Vogel after subcutaneous administration in mouse; format: functional; conditions: Escherichia coli, sc; read-out: PD50
[15] = tested on: Enterobacter cloacae; experiment: Minimum inhibitory concentration in vitro against Enterobacter cloacae MA 2646; format: functional
[16] = Clonogenic cytotoxicity against hamster V-79 cells; format: functional, Cricetulus griseus, V79
In short: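 Chinese hamster V-79 cells grown overnight, then drug-treated for 3 h at 37 °C. Medium is replaced with fresh medium and cells are incubated 5 days to allow colony formation. IC50 (µg/mL) is the concentration inhibiting colony formation by 50% relative to control.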

[17] = Escherichia coli, read-out: MIC
[18] = Streptococcus pneumoniae, read-out: MIC
[19] = Staphylococcus aureus, read-out: MIC
[20] = Klebsiella pneumoniae, read-out: MIC
[21] = Pseudomonas aeruginosa, read-out: MIC
[22] = Providencia rettgeri, read-out: MIC
[23] = Streptococcus pyogenes, read-out: MIC
[24] = Enterococcus faecalis, read-out: MIC
[25] = Enterobacter cloacae, read-out: MIC

SMILES	MIC [1, 17] [µg/mL]	MIC [2, 18] [µg/mL]	MIC [3, 19] [µg/mL]	MIC [4, 19] [µg/mL]	MIC [5, 20] [µg/mL]	ED50 [6] [mg/kg]	Dose [7] [mg/kg]	MIC [8, 21] [µg/mL]	ED50 [9] [mg/kg]	MIC [10, 22] [µg/mL]	MIC [11, 23] [µg/mL]	ED50 [12] [mg/kg]	MIC [13, 24] [µg/mL]	ED50 [14] [mg/kg]	MIC [15, 25] [µg/mL]	Cytotoxicity [16] [µg/mL]	further results
CCN[C@H](C)[C@H]1CCN(c2c(F)cc3c(=O)c(C(=O)O)cn(C4CC4)c3c2OC)C1 (racemic)	0.1 (≈ 0.24 µM)	0.006 (≈ 0.0144 µM)	0.003 (≈ 0.00719 µM)	0.013 (≈ 0.0311 µM)	0.2 (≈ 0.479 µM)	5	>100	3.1 (≈ 7.43 µM)	0.5	0.4 (≈ 0.958 µM)	0.006 (≈ 0.0144 µM)	0.2	0.025 (≈ 0.0599 µM)	2	0.1 (≈ 0.24 µM)	110	–
CCN[C@H](C)[C@H]1CCN(c2c(F)c(N)c3c(=O)c(C(=O)O)cn(C4CC4)c3c2F)C1 (racemic)	0.025 (≈ 0.0595 µM)	0.003 (≈ 0.00714 µM)	0.003 (≈ 0.00714 µM)	0.003 (≈ 0.00714 µM)	0.05 (≈ 0.119 µM)	2	–	0.8 (≈ 1.9 µM)	0.3	0.1 (≈ 0.238 µM)	0.003 (≈ 0.00714 µM)	0.3	0.013 (≈ 0.0309 µM)	1	0.025 (≈ 0.0595 µM)	42	–
Nc1c(F)c(N2CCC(N)C2)cc2c1c(=O)c(C(=O)O)cn2C1CC1 (stereo unspecified)	0.013 (≈ 0.0375 µM)	0.025 (≈ 0.0722 µM)	0.025 (≈ 0.0722 µM)	0.1 (≈ 0.289 µM)	0.025 (≈ 0.0722 µM)	8	>300	0.4 (≈ 1.15 µM)	110	0.1 (≈ 0.289 µM)	0.05 (≈ 0.144 µM)	6	0.1 (≈ 0.289 µM)	1	0.013 (≈ 0.0375 µM)	12	–
C[C@@H](N)[C@H]1CCN(c2c(F)c(N)c3c(=O)c(C(=O)O)cn(C4CC4)c3c2F)C1 (racemic)	0.013 (≈ 0.0331 µM)	0.003 (≈ 0.00765 µM)	0.003 (≈ 0.00765 µM)	0.003 (≈ 0.00765 µM)	0.013 (≈ 0.0331 µM)	2	<30	0.4 (≈ 1.02 µM)	0.6	0.025 (≈ 0.0637 µM)	0.003 (≈ 0.00765 µM)	0.1	0.003 (≈ 0.00765 µM)	0.3	0.013 (≈ 0.0331 µM)	<7.8	–
CCn1cc(C(=O)O)c(=O)c2cc(F)c(N3CCC(C(C)N)C3)c(OC)c21 (racemic)	0.05 (≈ 0.132 µM)	0.003 (≈ 0.00795 µM)	0.003 (≈ 0.00795 µM)	0.006 (≈ 0.0159 µM)	0.1 (≈ 0.265 µM)	9	–	0.8 (≈ 2.12 µM)	3	0.1 (≈ 0.265 µM)	0.003 (≈ 0.00795 µM)	0.2	0.006 (≈ 0.0159 µM)	3	0.1 (≈ 0.265 µM)	19	–
COc1c(N2CCC(N)C2)c(F)cc2c(=O)c(C(=O)O)cn(C3CC3)c12 (stereo unspecified)	0.025 (≈ 0.0692 µM)	0.025 (≈ 0.0692 µM)	0.013 (≈ 0.036 µM)	0.05 (≈ 0.138 µM)	0.05 (≈ 0.138 µM)	3	>100	0.2 (≈ 0.553 µM)	10	0.1 (≈ 0.277 µM)	0.025 (≈ 0.0692 µM)	3	0.05 (≈ 0.138 µM)	0.4	0.025 (≈ 0.0692 µM)	45	–
CC(N)C1CCN(c2c(F)cc3c(=O)c(C(=O)O)cn(C4CC4)c3c2C(F)(F)F)C1 (racemic)	–	–	–	–	–	–	>100	–	–	–	–	–	–	–	–	19	MIC [1]: 0.2 µg/mL (≈ 0.468 µM); MIC [2]: 0.006 µg/mL (≈ 0.014 µM); MIC [3]: 0.006 µg/mL (≈ 0.014 µM); MIC [4]: 0.013 µg/mL (≈ 0.0304 µM); MIC [5]: 0.2 µg/mL (≈ 0.468 µM); MIC [8]: 1.6 µg/mL (≈ 3.74 µM); PD50 [9]: 0.7 mg/kg; MIC [10]: 0.4 µg/mL (≈ 0.936 µM); MIC [11]: 0.006 µg/mL (≈ 0.014 µM); PD50 [12]: 0.3 mg/kg; MIC [13]: 0.025 µg/mL (≈ 0.0585 µM); MIC [15]: 0.2 µg/mL (≈ 0.468 µM)
COc1c(N2CC[C@@H]([C@@H](C)N)C2)c(F)cc2c(=O)c(C(=O)O)cn(C3CC3)c12	0.05 (≈ 0.128 µM)	0.013 (≈ 0.0334 µM)	0.003 (≈ 0.0077 µM)	0.025 (≈ 0.0642 µM)	0.1 (≈ 0.257 µM)	–	–	0.8 (≈ 2.05 µM)	6	0.2 (≈ 0.514 µM)	0.013 (≈ 0.0334 µM)	1	0.025 (≈ 0.0642 µM)	–	0.05 (≈ 0.128 µM)	41	–
CCN[C@H](C)[C@@H]1CCN(c2nc3c(cc2F)c(=O)c(C(=O)O)cn3C2CC2)C1	0.1 (≈ 0.257 µM)	0.025 (≈ 0.0644 µM)	0.025 (≈ 0.0644 µM)	0.05 (≈ 0.129 µM)	0.2 (≈ 0.515 µM)	7	–	1.6 (≈ 4.12 µM)	6	1.6 (≈ 4.12 µM)	0.05 (≈ 0.129 µM)	4	0.05 (≈ 0.129 µM)	6	0.4 (≈ 1.03 µM)	87	–
